The data set deals with MS2 coat protein. Nature of the data set: apparent Kd, MS2 coat protein; higher = weaker binding; RNA-MaP array; theophylline 2 mM where present. In short, it runs like this: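 Stalled E. coli RNA polymerase transcribed the designs on Illumina sequencing-chip clusters. SNAP-549-labelled MS2 coat protein was titrated from 0.7 or 1.5 nM, doubling to 3 µM, without and then with constant ligand, in 100 mM Tris-HCl pH 7.5, 80 mM KCl, 4 mM MgCl2, BSA, DTT, yeast tRNA and Tween-20. Per-cluster binding curves were fitted to green signal normalised to red-channel RNA signal and control-cluster median Fmax. The apparent Kd is the median of the filtered fits.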

Setting [1] is: designed as: ON switch for theophylline, no ligand.
Setting [2] is: ligand present: theophylline, designed as: ON switch for theophylline.
The mark [3] stands for this setting: designed as: OFF switch for theophylline, no ligand.
Setting [4] is: ligand present: theophylline, designed as: OFF switch for theophylline.

The apparent Kd is a dissociation constant that holds for the conditions of the assay. For the sequence “CCUGCUACGGGAAACCGUAGCAGGAAUGAUACCAGUAGGAAAGACUACCCUUGGCAGCAUGGGAAACAUGAGGAUCACCCAUGUU”, the “apparent Kd” value by setting is: under setting [1], 56.3 nM; under setting [2], 56.6 nM.

Turning to “GGUGGAGGCGUGGGACUUGUCUGAACGGAUACCAGCCACAUCACGGGCCCUUGGCAGCUGUACAUGAGGAUCACCCAUGUCGGUC”, the “apparent Kd” value by setting is: under setting [3], 32.3 nM; under setting [4], 93.7 nM.

As for “GUUAUGGACCUGGAUACCAGCUGGUACAAGGGCGGUCUACAUGAGGAUCACCCAUGUGUCAGCCCUUGGCAGCCAGCAACCCACU”, the “apparent Kd” value by setting is: under setting [3], 9.88 nM; under setting [4], 11.4 nM.

For “AUGUCGUUGAAUAUAGCGGCUUGGAGUGAUACCAGAAUGAUCUAAUUCCCUUGGCAGCAUUACAUGAGGAUCACCCAUGUUCCAG”, the “apparent Kd” value is 51.1 nM under setting [1] and 39.7 nM under setting [2].

“GGUGGUGUGACGGAUACCAGCCACCGCGGCAACGCAACAUGAGGAUCACCCAUGUUGGGUGGCCCUUGGCAGCUGUCGUGCGGCG”: the “apparent Kd” value worked out at 96.5 nM under setting [1] and 84.7 nM under setting [2].

For the sequence “UAUACAUGGGAUACCAUGGAUCCGAGUGAUACCAGCUAUCCGAAUAGCCCUUGGCAGCACAGUACAUGAGGAUCACCCAUGUAUA”, the “apparent Kd” value under setting [1] amounted to 27.5 nM and the “apparent Kd” value under setting [2] came to 33 nM.

For “UAAUAUCACAUAUUAUGGGUGUAAUGUGAUACCAGCUAGGAAACUAGCCCUUGGCAGCACAUGAGGAUCACCCAUGUAAGCUGUA”, the “apparent Kd” value reads like this: under setting [3], 77.9 nM; under setting [4], 49.7 nM.

Consider “UGUCUAGUAAUCGAUACCAGCUACAUGAGGAUCACCCAUGUAGUUCGAACGGCCGCAUGUAGCCCUUGGCAGCGAAUAGUUACAU”, for which the “apparent Kd” value was determined as 18.9 nM under setting [3] and 52.7 nM under setting [4].

For “GCUGUAAGUGCAGAUACCAGCAGGUGAUAUUUCAUAUGACAUGAGGAUCACCCAUGUAACUGCCCUUGGCAGCUGCACUUACAGC”, the “apparent Kd” value under setting [1] is 373 nM and the “apparent Kd” value under setting [2] amounted to 40.9 nM.

For the sequence “UUUACAUGAGGAUCACCCAUGUGCCAUGAUACCAGACAUGAAAAUGUCCCUUGGCAGCAUGAAUAAUCCUCGUCGGGAAACCGAC”, the “apparent Kd” value is, setting by setting: under setting [1], 140 nM; under setting [2], 544 nM.

For the sequence “AUUUUCAUGGUCAUAUAUAUAUCUUCAGAUACCAGACUAUAUUAAGUCCCUUGGCAGCUGUUACAUGAGGAUCACCCAUGUUAUA”, the “apparent Kd” value was 127 nM under setting [3] and 36.2 nM under setting [4].

As to “AGAAUAACACAUGAGGAUCACCCAUGUGAUACCAGCUAGGAAACUAGCCCUUGGCAGCACAUAAUCCUCAUGAAUGUGCUGAAUA”, the “apparent Kd” value under setting [3] was 70.4 nM and the “apparent Kd” value under setting [4] worked out at 60.6 nM.

In the case of “UAUAUAUAAAUUGAUACCAGCGAGAAAACAUGAGGAUCACCCAUGUUCGCCCAUGUUAAGCGCCCUUGGCAGCAAUAUUAUUAUU”, the “apparent Kd” value is, setting by setting: under setting [3], 24.5 nM; under setting [4], 73 nM.

On to “CCUGCGUUUCUUUUCUUUCGCAGGAAUGAUACCAGUAGGGAAACCUACCCUUGGCAGCAUGGGUAACAUGAGGAUCACCCAUGUU”, for which the “apparent Kd” value runs as follows: under setting [1], 473 nM; under setting [2], 82.2 nM.

“AUCGUACCUGAUGAUACCAGCAUGUGCUCGUAACAUGAGGAUCACCCAUGUGAUCAGUAAUGCCCUUGGCAGCAUGAUCGGUACA”: the “apparent Kd” value runs as follows: under setting [1], 57.9 nM; under setting [2], 14.3 nM.

Regarding “UUAUUUAUAUUAGAUACCAGUUUAAUGGCCGCAAAUCCUGACAUGAGGAUCACCCAUGUAAGCCCUUGGCAGCUGGUAUGGGUUU”, the “apparent Kd” value worked out at 19.3 nM under setting [3] and 20.7 nM under setting [4].

Regarding “AGCCUCAUACAUGAGGAUCACCCAUGUGAUACCAGUCAGGAAACUGACCCUUGGCAGCGCAUGAGGAUCACCCAUGCGCGAGGCA”, the “apparent Kd” value amounted to 59.7 nM under setting [3] and 113 nM under setting [4].

As to “CUGCUACAUGAGGAUCACCCAUGUGGAGAUACCAGCCUGAACGAUGGCCCUUGGCAGCUCUUAGCUGGUGAUCAUAUAUUUCAGA”, the “apparent Kd” value amounted to 30.5 nM under setting [3] and 146 nM under setting [4].

As to “AUUAAAAGUUGUGAUACCAGACGAACAUGAGGAUCACCCAUGUAACUUUUAGGUGUUGUAGUCCCUUGGCAGCACUAUGUAGUUA”, the “apparent Kd” value by setting is: under setting [1], 43.6 nM; under setting [2], 38.2 nM.

With “ACGAACGAUAGUGAUACCAGACGUACAUGAGGAUCACCCAUGUUUUGGGUAAGGUUAAUAGUCCCUUGGCAGCACUUUAAGUUCG”, the “apparent Kd” value reads like this: under setting [3], 58.7 nM; under setting [4], 398 nM.

“GAGCUGAUGUAGAAAUUUUAUUUCUGAGAUACCAGUACAGAAAUGUACCCUUGGCAGCUCAGUUUUACAUGAGGAUCACCCAUGU”: the “apparent Kd” value is, setting by setting: under setting [3], 12.2 nM; under setting [4], 15 nM.

Consider “AGCGACAUGCGUGAUACCAGCUACAUGAGGAUCACCCAUGUAAGUAGGAAACUACUGUGUAGCCCUUGGCAGCAUAGUGCAUGUC”, for which the “apparent Kd” value is, setting by setting: under setting [3], 13.5 nM; under setting [4], 41.5 nM.

With “UCACGACGCAUGGAUACCAGCGACAUGAGGAUCACCCAUGUAUGAGGAUCAGCCAUGUUAUGCCCUUGGCAGCCACGAAGGUCAU”, the “apparent Kd” value runs as follows: under setting [3], 14.1 nM; under setting [4], 64.1 nM.

On to “AUCGUACCUGAUGAUACCAGCAUGUGAUCAUAACAUGAGGAUCACCCAUGUAAUCAGUGAUGCCCUUGGCAGCAUAGUCGAUACA”, for which the “apparent Kd” value by setting is: under setting [1], 153 nM; under setting [2], 55.9 nM.

With “CAUACUUUAGUAUGACAUGUGGGCAGUGAUACCAGAUACGAAAGUAUCCCUUGGCAGCACAACAUGAGGAUCACCCAUGUAAUUA”, the “apparent Kd” value amounted to 29.6 nM under setting [1] and 59.2 nM under setting [2].

With “CAAUACGUAACUGAUACCAGUGUACUGACAUGAGGAUCACCCAUGUUGGGUUUUGUUGUACACCCUUGGCAGCAGAAUCGUAUUG”, the “apparent Kd” value by setting is: under setting [3], 70.1 nM; under setting [4], 93.7 nM.

With “AGUAUACAUUCUGAUACCAGAGACAUGAGGAUCACCCAUGUCCGAUCGUCCUGCCUCAGACUCCCUUGGCAGCAGGAUAUGUGCU”, the “apparent Kd” value under setting [3] was determined as 16.2 nM and the “apparent Kd” value under setting [4] is 27.6 nM.

In the case of “ACCCUAGCGAUCGCUCGCUAGGGUGCGGAUACCAGCGAGGUCCAUCGCCCUUGGCAGCCGAACAUGAGGAUCACCCAUGUCGGUA”, the “apparent Kd” value runs as follows: under setting [1], 10.7 nM; under setting [2], 14.3 nM.

For the sequence “CAAGAAGUAACUGAUACCAGUGUACUGACAUGAGGAUCACCCAUGUUGGGUUUUGUUGUACACCCUUGGCAGCAGAAUCUUCUUG”, the “apparent Kd” value was found to be 66.8 nM under setting [3] and 90.5 nM under setting [4].

As to “AACAUGAGGAUCACCCAUGUAUUGGGUGAUACCAGCCUGAAUAAUGGCCCUUGGCAGCACCACGCUAACUUUAUGUCUGCGAACC”, the “apparent Kd” value by setting is: under setting [1], 92.2 nM; under setting [2], 162 nM.

In the case of “UCAUUUGAGUGAGAUGUAAGGUAUCAUGAUACCAGUAGAUAAUUAUACCCUUGGCAGCAUGACAUGAGGAUCACCCAUGUACAUG”, the “apparent Kd” value by setting is: under setting [3], 11.1 nM; under setting [4], 10.3 nM.

As to “AUCGUACCUGAAGAUACCAGCAUGUGAUCAUAACAUGAGGAUCACCCAUGUAAUCAGUGAUGCCCUUGGCAGCUUGAUCGGUACA”, the “apparent Kd” value is, setting by setting: under setting [1], 40.8 nM; under setting [2], 19.2 nM.

For “AACUGGACCCGUGAUACCAGAGACAUGAGGAUCACCCAUGUACAUGAGGAUCACCCAUGUCUCCCUUGGCAGCACCGCAGGGAGC”, the “apparent Kd” value is, setting by setting: under setting [3], 97.5 nM; under setting [4], 393 nM.

Turning to “UGACAUUGCUGCGAUACCAGACAUGAGGAUCACCCAUGUGCCAAAUAAACGUACAUAAAUGUCCCUUGGCAGCGCAGCAAUGUCU”, the “apparent Kd” value reads like this: under setting [3], 64.4 nM; under setting [4], 752 nM.

“AAACUAACGAGAGGAAACCUCGAGGGUGAUACCAGCACAUAAGGGUGCCCUUGGCAGCACCGACGUACAUGAGGAUCACCCAUGU”: the “apparent Kd” value by setting is: under setting [1], 162 nM; under setting [2], 65 nM.

For “UGUAACAUGAGGAUCACCCAUGUAAGUGAUACCAGAUAAGUAGUAGUCCCUUGGCAGCAUAUUGGGAAAGUGUAUAGUCUAUACG”, the “apparent Kd” value under setting [1] came to 52.8 nM and the “apparent Kd” value under setting [2] was 65.1 nM.

Take “UUUUAACAUGAGGAUCACCCAUGUAAUGAUACCAGAGACGAAAGUCUCCCUUGGCAGCAUAUAUCAUUACUCAUAGGAAACUAUG”: the “apparent Kd” value by setting is: under setting [1], 17.5 nM; under setting [2], 16 nM.

In the case of “CAGGUGCAGUCAGAUACCAGAUCUGCACAUGAGGAUCACCCAUGUGUAAUGAGUUCAAAGAUCCCUUGGCAGCUGUGUGAUCCGA”, the “apparent Kd” value by setting is: under setting [1], 165 nM; under setting [2], 193 nM.

Take “GCUGUAAGUGCAGAUACCAGCAAGUGAGGUUUCAUAUGACAUGAGGAUCACCCAUGUAUCUGCCCUUGGCAGCUGCACUUACAGC”: the “apparent Kd” value by setting is: under setting [1], 21.4 nM; under setting [2], 15.2 nM.

Turning to “UCGGCAGUGAACGAUACCAGCGUCACGUGGCCGGUGGUCACAUGAGGAUCACCCAUGUAACGCCCUUGGCAGCGUGCGCGUACCG”, the “apparent Kd” value under setting [3] was 23.9 nM and the “apparent Kd” value under setting [4] came out at 129 nM.

In the case of “CCGAACAUGAGGAUCACCCAUGUUAGGGAUACCAGCCCAGACAUGGGCCCUUGGCAGCUCUAUAGCUGACGAAAGUCAGCAUCGG”, the “apparent Kd” value was found to be 58.5 nM under setting [1] and 30.5 nM under setting [2].

Consider “UUUUAAAGCAUGGCGUAUCGGAAAACCGAUACCAGUACAGAAAUGUACCCUUGGCAGCGGCAUUUUACAUGAGGAUCACCCAUGU”, for which the “apparent Kd” value is, setting by setting: under setting [3], 14 nM; under setting [4], 40.3 nM.

With “CGAUACGUAACUGAUACCAGUGUACUGACAUGAGGAUCACCCAUGUUGGGUUUUGUUGUACACCCUUGGCAGCAGAAUCGUAUCG”, the “apparent Kd” value stood at 67.5 nM under setting [3] and 96.1 nM under setting [4].

“ACAUGAGGAUCACCCAUGUCAAGGCACGAUACCAGCUGAUCCCGUGGCCCUUGGCAGCGUCACGUUUGGUCCCGCGGAUGACACG”: the “apparent Kd” value under setting [1] turned out to be 89 nM and the “apparent Kd” value under setting [2] was found to be 95.8 nM.

For “AGUACACGAACGGAUACCAGCCGGACAUGAGGAUCACCCAUGUCCUACCUCUGUUCGGUUGGCCCUUGGCAGCCGUUCGUGUACA”, the “apparent Kd” value is, setting by setting: under setting [1], 117 nM; under setting [2], 88.3 nM.

Take “UCGUGUGUUUCGGAUACCAGUGAAAUCGAUACAUGAGGAUCACCCAUGUGAGAGGAUGUACACCCUUGGCAGCUGGCUGUUGCGG”: the “apparent Kd” value reads like this: under setting [1], 42.4 nM; under setting [2], 42.6 nM.

Values taken from the EternaBench riboswitch data.
